Calls of active or inactive are those of the source.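 Rule for the calls, unless noted: active = visually confirmed hit in the image check and inhibition above 20%; inconclusive = visually confirmed hit but inhibition not above 20%; inactive = no visual hit in the image check.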

Experiment [1] is described as follows: inhibitors of TNFa-induced NFkB p65 translocation, primary screen, imaging, HUVEC, MLSMR starter and 10KST1 sets (AID 438;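 active = inhibition above 20% together with a positive visual image hit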;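 note: compound added about 3h40 before a 20 min TNFalpha stimulation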;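 for inhibition: signal is the nuclear over cytoplasmic p65 intensity ratio per well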). The settings on record: HUVEC TNFa-induced p65 nuclear translocation; cell count: measured here: nuclei count (cytotoxicity indicator), at 2.08 µM; inhibition: at 2 µM, stronger effect = higher value, 0% TNFa-plus-vehicle, 100% no-TNFa wells.
The nature of experiment [2]: inhibitors of E-selectin induction by TNFa, primary screen, imaging, HUVEC, immunofluorescence, MLSMR starter and 10KST1 sets (AID 487).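 For inhibition: signal is fraction of cell area covered by stained E-selectin grains.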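 For nuclei count: 100% = median nuclei count of all wells on the same plate.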 The settings on record: HUVEC TNFalpha-induced E-selectin immunofluorescence imaging, at 2 µM; inhibition: stronger effect = higher value; nuclei count: measured here: cell number, toxicity.
Experiment [3] is described as follows: DUSP6 inhibitors restoring Erk phosphorylation by chemical complementation, primary imaging in DUSP6-transfected HeLa (AID 609;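 active = compounds giving at least 50% inhibition in the cell-based MKP-3 phosphatase rescue imaging test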;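 for inhibition: phospho-Erk level distribution per well compared with pooled transfected vehicle control wells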). Conditions: HeLa MKP-3 transfected, phospho-Erk imaging KS statistic, at 10 µM, cells stimulated with TPA for 15 min.
The target of experiment [4] is Dual specificity protein phosphatase 6 (Homo sapiens) (UniProt Q16828). The description is as above. The settings on record: HeLa MKP-3 transfected, phospho-Erk imaging KS statistic; at 10 µM; stronger effect = higher value; cells stimulated with TPA for 15 min.
Chain of Dual specificity protein phosphatase 6 (Homo sapiens) (Q16828 whole entry, looked up): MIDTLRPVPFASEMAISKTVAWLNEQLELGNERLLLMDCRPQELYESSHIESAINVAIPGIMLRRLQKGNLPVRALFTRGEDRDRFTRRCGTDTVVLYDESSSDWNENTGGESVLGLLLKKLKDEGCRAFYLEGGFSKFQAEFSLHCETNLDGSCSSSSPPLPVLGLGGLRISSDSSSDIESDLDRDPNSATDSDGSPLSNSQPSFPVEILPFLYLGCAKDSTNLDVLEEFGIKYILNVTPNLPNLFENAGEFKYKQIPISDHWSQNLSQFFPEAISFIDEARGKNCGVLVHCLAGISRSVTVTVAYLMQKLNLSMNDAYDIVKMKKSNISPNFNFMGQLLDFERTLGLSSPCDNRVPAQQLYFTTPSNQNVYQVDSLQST
Experiment [5] has as its target Voltage-gated potassium channel subunit beta-2 (Rattus norvegicus) (UniProt P62483). Briefly: KvBeta enzyme negative modulators, primary screen, biochemical, NADPH fluorescence (AID 622;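 active = fluorescence slope higher than the sample average by over 3 SD, cut at about -0.22 in these data, passing the limit was not always enough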;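 note: slope of raw intensity against log time taken from 70 to 1610 s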). Conditions: recombinant KvBeta, 4-cyanobenzaldehyde reduction, at 10 µM, stronger effect = higher value.
The target is the same in experiment [6]. In words: KvBeta positive modulators, primary screen, biochemical, NADPH fluorescence (AID 623;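 active = NADPH fluorescence slope more negative than the mean of all samples by about 3 SD, 99.7% confidence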;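 note: fluorescence intensity change per second fitted from 20 to 320 s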). Conditions: Recombinant KvBeta, NADPH fluorescence decrease slope, 10 min; at 10 µM; stronger effect = lower value.
Experiment [7] has as its target Muscarinic acetylcholine receptor M4 (Homo sapiens) (UniProt P08173). Briefly: compounds altering M4/GIRK thallium flux, either direction, primary screen, M4 allosteric agonist project, cell-based, HEK293 M4/GIRK, BTC-AM (AID 625;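 active = fluorescence slope after compound addition differing from the mean of all tested samples at 99.7% confidence, mostly higher but some lower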;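 note: thallium influx through GIRK channels coupled to M4 in HEK293 cells with BTC-AM dye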). Conditions: at 10 µM, actives lie on both sides. The essentials: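 Material: M4/GIRK1/GIRK2 stable HEK293 cell line. Medium: pH 7.3 thallium assay buffer. Dosing: single compound concentration, 10 µM final. Schedule: 1 h dye loading, 2 min kinetic read. Measured by: kinetic fluorescence with BTC-AM dye. Read-out: post-addition slope, 15–24 s, of baseline-normalized fluorescence. Benchmarks: carbachol and DMSO controls.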

Experiment [8] is described as follows: inhibitors of larval lipid processing in zebrafish, primary screen, whole organism, PED6 fluorescence, gall bladder and intestine (AID 686;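 active = a full or partial loss of lipid-probe fluorescence in the fish gall bladder, intestine or both, judged by eye; inactive = no fluorescence loss, or compound toxic to the fish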;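 note: larvae 5 to 7 days old with five fish per well; signal comes from phospholipase A2 cleavage of quenched PED6 carried via bile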). The settings on record: Zebrafish larvae PED6 lipid processing, fluorescence scoring; screened at 20 µM (by protocol). Put shortly: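 System: live zebrafish larvae aged 5-7 days, whole organism; measure: graded gall bladder and intestinal fluorescence inhibition per well; incubation: overnight exposure; reagent: ingested quenched lipid PED6 at 100 nM; signal: By-eye fluorescence microscopy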

A short description of experiment [9]: inhibitors of Chlamydomonas gravitaxis, primary screen, whole organism, Chlamydomonas reinhardtii, WT vs cilia-less mutant, absorbance, 96-well (AID 463189;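 active = inhibition at or above 50% relative to wild type and mutant plate controls; inactive = inhibition below 50%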;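 note: 0% = wild type cc124 cells in DMSO and 100% = ciliumless bld1 mutant cells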). Conditions: OD600 absorbance, 2 days, at 10 µM, stronger effect = higher value.
[10] abbreviates: measured here: cell density z-score.
[11] abbreviates: measured here: nuclear c-Myc green intensity z-score.
Setting [12] is: measured here: nuclear pErk red intensity z-score, stronger effect = higher value.

Chain of Voltage-gated potassium channel subunit beta-2 (Rattus norvegicus) (P62483 whole entry, looked up): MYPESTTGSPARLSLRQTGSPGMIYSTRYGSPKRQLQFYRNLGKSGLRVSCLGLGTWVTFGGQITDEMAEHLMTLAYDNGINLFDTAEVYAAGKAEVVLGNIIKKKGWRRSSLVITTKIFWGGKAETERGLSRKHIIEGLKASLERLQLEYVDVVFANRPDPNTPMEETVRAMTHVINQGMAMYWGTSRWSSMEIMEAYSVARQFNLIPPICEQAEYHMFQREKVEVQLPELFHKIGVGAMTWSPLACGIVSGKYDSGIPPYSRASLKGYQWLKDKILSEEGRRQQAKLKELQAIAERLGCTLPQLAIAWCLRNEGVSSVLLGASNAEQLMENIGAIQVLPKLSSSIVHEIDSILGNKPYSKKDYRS
Chain of Muscarinic acetylcholine receptor M4 (Homo sapiens) (P08173 whole entry, looked up): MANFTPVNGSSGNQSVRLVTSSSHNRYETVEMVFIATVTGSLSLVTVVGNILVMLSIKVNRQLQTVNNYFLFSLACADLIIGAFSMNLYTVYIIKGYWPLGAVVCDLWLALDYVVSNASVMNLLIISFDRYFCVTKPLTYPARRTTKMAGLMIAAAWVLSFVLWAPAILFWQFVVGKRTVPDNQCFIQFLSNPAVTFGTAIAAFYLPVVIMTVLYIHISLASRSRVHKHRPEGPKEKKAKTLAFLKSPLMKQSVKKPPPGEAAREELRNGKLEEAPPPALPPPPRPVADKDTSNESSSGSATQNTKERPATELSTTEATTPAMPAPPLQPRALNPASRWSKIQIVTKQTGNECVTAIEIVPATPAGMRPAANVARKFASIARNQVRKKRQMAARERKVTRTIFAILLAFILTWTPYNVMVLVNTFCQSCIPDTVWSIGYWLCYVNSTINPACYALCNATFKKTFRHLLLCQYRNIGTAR

One may read the inhibition as the change of the read-out against control, counted positive when it falls. Consider `COc1cccc(C(=O)N2CCN(Cc3ccccn3)CC2)c1OC`, for which the cell count in experiment [1] amounted to 503. Also, the inhibition was -5.7% (inactive) in experiment [1], -70.6% (inactive) in experiment [2], -12.3% (inactive) in experiment [4] and 1.71% (inactive) in [9]. In experiment [2], the nuclei count came out at 158%. Moreover, the z-score is -2.51 in experiment [3] (setting [10]), 0.355 in experiment [3] (setting [11]) and 0.989 in experiment [3] (setting [12]). For the same molecule, the values for the fluorescence slope in experiment [5] and in experiment [7] were -0.466 (inactive) and 0.00645 (inactive), respectively. The NADPH fluorescence slope in experiment [6] is -5.6e-05 (inactive). In experiment [8], the outcome was inactive.
On to `CCc1c(C)c2cc(Cl)c(O)c(CN3CCCCC3)c2oc1=O`, for which, in experiment [1], the cell count amounted to 634. The inhibition in experiment [1] was -3.5% (inactive); in experiment [2], 6.3% (inactive); in [4], -10.6% (inactive); in experiment [9], -1.88% (inactive). Further, the nuclei count in experiment [2] worked out at 174%. The z-score in [3] (setting [10]) was 0.309; in [3] (setting [11]) it was 0.0643; in experiment [3] (setting [12]), -0.532. For the same molecule, the fluorescence slope was -0.0112 (inactive) in [5] and 0.00604 (inactive) in [7]. In experiment [6], the NADPH fluorescence slope is -2.8e-08 (inactive). Moreover, the molecule was classed as inactive in experiment [8].
In the case of `CCn1c(SCC(=O)Nc2ccccc2C(=O)OC)nnc1-c1ccc(N)cc1`, the cell count in experiment [1] was 653. Also, the inhibition is 2.4% (inactive) in experiment [1], 7.2% (inactive) in experiment [2], 22.1% (inactive) in experiment [4] and 19.8% (inactive) in experiment [9]. This molecule yielded a nuclei count in [2] of 176%. Also, the z-score in [3] (setting [10]) is 0.614; in experiment [3] (setting [11]) it was 0.0177; in experiment [3] (setting [12]) it was -0.913. Besides, the fluorescence slope in [5] is -0.46 (inactive); in [7], 0.00557 (inactive). Further, the NADPH fluorescence slope in experiment [6] is -4.1e-05 (inactive). The outcome in [8] was inactive.
Consider `Cc1ccccc1-n1c(=O)/c(=C\c2ccco2)s/c1=C(/C#N)C(=O)Nc1ccccc1`, for which the cell count in experiment [1] came out at 677. Moreover, the inhibition in [1] is -5.8% (inactive); in experiment [2], -17.2% (inactive); in experiment [4], 9.37% (inactive); in [9], -0.051% (inactive). This molecule had a nuclei count in experiment [2] of 151%. In addition, the z-score in experiment [3] (setting [10]) is 0.299; in [3] (setting [11]), -0.624; in experiment [3] (setting [12]), -0.976. Besides, the fluorescence slope in experiment [5] is -0.475 (inactive); in experiment [7], 0.00343 (inactive). In experiment [6], the NADPH fluorescence slope was -4.4e-05 (inactive). The molecule was classed as inactive in experiment [8].
As for `CCCCCCOc1ccc(C(=O)n2cnc(N)n2)cc1`, in [1], the cell count turned out to be 664. Further, the inhibition was -4.5% (inactive) in [1], -26.7% (inactive) in experiment [2], -5.95% (inactive) in experiment [4] and 0.29% (inactive) in [9]. The nuclei count in experiment [2] is 174%. The z-score in experiment [3] (setting [10]) was 0.344; in [3] (setting [11]) it was 0.534; in [3] (setting [12]) it was -0.706. Besides, the fluorescence slope in [5] is -0.508 (inactive); in experiment [7] it was 0.00638 (inactive). In addition, in experiment [6], the NADPH fluorescence slope is -7.5e-05 (inactive). The molecule was called inactive in experiment [8].
As for `CCCCCCOc1ccc(N2C(=O)CC(N3CCN(C(=O)c4ccco4)CC3)C2=O)cc1` (stereo unspecified), in experiment [1], the cell count is 632. The inhibition in experiment [1] was 8.2% (inactive); in [2], -105% (inactive); in experiment [4], 10.1% (inactive); in experiment [9] it was 5.01% (inactive). Moreover, the nuclei count in experiment [2] turned out to be 150%. In addition, the z-score was 0.106 in experiment [3] (setting [10]), -0.155 in experiment [3] (setting [11]) and -0.8 in experiment [3] (setting [12]). Besides, the fluorescence slope was -0.487 (inactive) in experiment [5] and 0.00531 (inactive) in [7]. In [6], the NADPH fluorescence slope was -3.5e-05 (inactive). Besides, in [8], the molecule was classed as inactive.
Consider `CCOc1ccc(S(=O)(=O)NC(C)(C)C)cc1-c1nc2c(C(C)(C)C)nn(C)c2c(=O)[nH]1`, for which, in [1], the cell count was found to be 654. Moreover, the inhibition is -6.1% (inactive) in experiment [1], -8.5% (inactive) in experiment [2], 31.4% (inactive) in [4] and 88.4% (active) in [9]. In addition, the nuclei count in experiment [2] stood at 99.3%. Further, the z-score was 2.17 in experiment [3] (setting [10]), -1.88 in experiment [3] (setting [11]) and -0.971 in experiment [3] (setting [12]). For the same molecule, the fluorescence slope in [5] is -0.462 (inactive); in [7], 0.0055 (inactive). The NADPH fluorescence slope in experiment [6] was -5.9e-05 (inactive). Also, the molecule was called inactive in experiment [8].

For the origin of these results see PubChem BioAssay.
